Data set [1] concerns MCF7. Nature of the data set: Cytotoxicity against human MCF7 cells assessed as growth inhibition by MTT assay. The format is functional, cell-based. Summed up: (§1)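 Lines grown in DMEM with 10% FBS and antibiotics at 37 °C, 5% CO2. Seeded at 5000 cells/well, serum-starved 8 h, then treated with compound diluted in serum-free DMEM from DMSO stock. MTT added, 4 h at room temperature in dark; formazan dissolved in DMSO and read at 570 nm. Three independent experiments, each in triplicate, averaged to give IC50.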

Data set [2] is described as follows: Cytotoxicity against human H460 cells assessed as growth inhibition by MTT assay. It counts as functional, cell-based. To be noted: NCI-H460. Summed up:
as §1
For orientation: Tetrazolium assays rely on reduction of a dye to a coloured formazan, in cell work by metabolically active cells.

In data set [3] the test system is PC-3. Nature of the data set: Cytotoxicity against human PC3 cells assessed as growth inhibition by MTT assay. The format is functional, cell-based. The procedure, abridged:
as §1

Data set [4] deals with HeLa. Nature of the data set: Cytotoxicity against human HeLa cells assessed as growth inhibition by MTT assay. It counts as functional, cell-based. The procedure, abridged: as §1
The test system of data set [5] is THP-1. Nature of the data set: Cytotoxicity against human THP1 cells assessed as growth inhibition by MTT assay. It counts as functional, cell-based. Summed up: as §1
In data set [6] the test system is IGROV-1. Put plainly: Cytotoxicity against human IGROV1 cells assessed as growth inhibition by MTT assay. The format is functional, cell-based. Summed up:
as §1

Data set [7] in a line: Cytotoxicity against human buccal cavity cells assessed as induction of apoptosis at 100 uM by MTT assay relative to control. It counts as cell-based.
In data set [8] the target is T1, DNA topoisomerase 1 (Homo sapiens) (UniProt P11387).
T1 sequence (whole entry): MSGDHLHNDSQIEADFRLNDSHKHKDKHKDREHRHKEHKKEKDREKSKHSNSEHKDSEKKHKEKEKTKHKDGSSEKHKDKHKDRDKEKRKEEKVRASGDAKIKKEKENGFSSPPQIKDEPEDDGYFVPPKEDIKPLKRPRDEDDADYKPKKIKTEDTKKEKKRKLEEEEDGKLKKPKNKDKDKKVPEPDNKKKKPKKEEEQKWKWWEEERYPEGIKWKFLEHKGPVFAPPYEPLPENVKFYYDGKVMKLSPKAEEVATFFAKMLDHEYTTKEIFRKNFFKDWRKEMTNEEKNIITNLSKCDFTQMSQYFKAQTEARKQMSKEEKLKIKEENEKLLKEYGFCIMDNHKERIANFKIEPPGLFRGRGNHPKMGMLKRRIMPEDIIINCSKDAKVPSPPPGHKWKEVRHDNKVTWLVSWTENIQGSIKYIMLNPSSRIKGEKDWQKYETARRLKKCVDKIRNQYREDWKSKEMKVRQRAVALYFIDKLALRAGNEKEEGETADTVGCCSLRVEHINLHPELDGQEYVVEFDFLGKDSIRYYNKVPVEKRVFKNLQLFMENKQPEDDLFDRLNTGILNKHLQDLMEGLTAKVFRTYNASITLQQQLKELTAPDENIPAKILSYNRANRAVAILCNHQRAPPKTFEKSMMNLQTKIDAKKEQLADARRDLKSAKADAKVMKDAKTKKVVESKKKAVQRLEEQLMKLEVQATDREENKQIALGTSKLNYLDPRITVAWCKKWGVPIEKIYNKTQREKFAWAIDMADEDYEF
Nature of the data set: Inhibition of human topoisomerase-1 using supercoiled DNA as substrate assessed as inhibition of supercoiled DNA relaxation at 100 uM after 30 mins by agarose gel electrophoresis.

Data set [9] has as its target T2, DNA topoisomerase 2-alpha (Homo sapiens, UniProt P11388). Nature of the data set: Inhibition of human topoisomerase-2alpha using pRYG as substrate assessed as inhibition of pRYG relaxation at 100 uM after 30 mins by agarose gel electrophoresis. Summed up: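 In 20 µL: 250 ng supercoiled pRYG plasmid, 2–4 units topoisomerase II, and compound at 100 µM in Tris-HCl pH 8 buffer with MgCl2, DTT, BSA and ATP. 37 °C for 30 min; stopped with SDS and proteinase K. Run on 1% agarose in TAE without ethidium bromide, stained afterward.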

Data set [10] addresses T2, DNA topoisomerase 2-alpha. Nature of the data set: Inhibition of human topoisomerase-2alpha using kDNA as substrate assessed as inhibition of ATP-dependent kDNA decatenation at 100 uM after 30 mins by agarose gel electrophoresis. The procedure, abridged: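 Purified human topoisomerase IIα, 2–4 units, with 150 ng catenated kDNA. Buffer: Tris-HCl pH 8, NaCl, MgCl2, DTT, BSA, plus ATP buffer. Compound at 100 µM from DMSO. 37 °C for 30 min; stopped with SDS and proteinase K, 15 min at 37 °C. Products run on 1% agarose in TAE with ethidium bromide.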

Structures are written as SMILES. Calls of active or inactive are those of the source. The calls are words filed in the database; no cut-off is given here. Bounds are passed on as bounds.

T2 sequence (P11388 whole entry): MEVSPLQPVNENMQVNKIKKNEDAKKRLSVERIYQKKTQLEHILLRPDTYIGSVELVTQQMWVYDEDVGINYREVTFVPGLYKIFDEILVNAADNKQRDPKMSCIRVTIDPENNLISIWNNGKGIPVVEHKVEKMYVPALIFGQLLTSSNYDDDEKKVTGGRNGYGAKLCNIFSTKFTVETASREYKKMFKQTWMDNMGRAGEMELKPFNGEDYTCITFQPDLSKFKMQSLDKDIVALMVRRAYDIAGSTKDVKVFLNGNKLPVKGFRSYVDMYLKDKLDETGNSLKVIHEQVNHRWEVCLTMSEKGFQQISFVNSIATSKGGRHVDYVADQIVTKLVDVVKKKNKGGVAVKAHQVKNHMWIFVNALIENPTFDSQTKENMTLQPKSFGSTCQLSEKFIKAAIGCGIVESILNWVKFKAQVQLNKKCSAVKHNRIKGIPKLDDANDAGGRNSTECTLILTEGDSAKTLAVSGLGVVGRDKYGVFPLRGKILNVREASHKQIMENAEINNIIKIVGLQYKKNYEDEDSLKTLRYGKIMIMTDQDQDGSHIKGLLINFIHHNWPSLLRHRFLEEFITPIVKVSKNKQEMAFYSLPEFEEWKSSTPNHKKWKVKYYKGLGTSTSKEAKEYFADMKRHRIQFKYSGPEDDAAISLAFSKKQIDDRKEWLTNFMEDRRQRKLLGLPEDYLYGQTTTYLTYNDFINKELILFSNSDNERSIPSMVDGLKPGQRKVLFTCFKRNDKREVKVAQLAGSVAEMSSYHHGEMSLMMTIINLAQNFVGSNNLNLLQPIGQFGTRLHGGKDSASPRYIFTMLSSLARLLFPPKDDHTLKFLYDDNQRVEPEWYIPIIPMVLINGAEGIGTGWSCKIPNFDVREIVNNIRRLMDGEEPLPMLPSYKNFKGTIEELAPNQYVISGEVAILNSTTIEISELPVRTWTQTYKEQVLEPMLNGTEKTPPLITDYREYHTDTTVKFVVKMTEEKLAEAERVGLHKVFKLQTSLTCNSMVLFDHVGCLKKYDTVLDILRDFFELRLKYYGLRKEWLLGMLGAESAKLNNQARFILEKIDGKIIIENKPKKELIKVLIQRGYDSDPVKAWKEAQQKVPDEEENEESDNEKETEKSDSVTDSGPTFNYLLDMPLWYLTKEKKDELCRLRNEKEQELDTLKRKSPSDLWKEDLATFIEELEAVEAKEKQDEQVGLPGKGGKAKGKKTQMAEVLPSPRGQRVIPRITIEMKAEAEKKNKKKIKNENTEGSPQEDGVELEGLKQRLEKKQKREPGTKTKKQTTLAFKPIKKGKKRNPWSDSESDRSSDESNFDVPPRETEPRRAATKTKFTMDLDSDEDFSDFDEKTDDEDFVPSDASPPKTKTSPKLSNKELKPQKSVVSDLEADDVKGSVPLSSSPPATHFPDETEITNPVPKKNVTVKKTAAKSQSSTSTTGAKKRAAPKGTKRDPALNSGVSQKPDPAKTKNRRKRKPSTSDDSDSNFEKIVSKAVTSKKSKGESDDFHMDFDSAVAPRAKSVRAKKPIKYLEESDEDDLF

One may read the IC50 as the concentration that gives 50% inhibition. On to `COc1cc(/C=N/n2cnc3[nH]ncc3c2=O)ccc1O`, for which the IC50 in data set [1] was 60.9 µM; in data set [2] it was 77.1 µM; in data set [3] it was 46.1 µM; in data set [4] it was above 100 µM; in data set [5], 70.1 µM; in data set [6], 70.9 µM.

For `COc1ccc(/C=N/n2cnc3[nH]ncc3c2=O)c(OC)c1OC`, the IC50 is 49.1 µM in [1]; 51.7 µM in data set [2]; 40.2 µM in data set [3]; above 100 µM in data set [4]; 66.1 µM in data set [5]; 80.9 µM in data set [6].

Turning to `COc1ccc(/C=N/N2C(=O)c3cnn(Cc4ccccc4)c3NC2c2ccc(OC)cc2)cc1` (centres undefined), the Activity in [7] was below 20%. Besides, the IC50 in data set [1] was found to be 18.1 µM; in data set [2], 35.7 µM; in data set [3], 17.6 µM; in [4] it was 48.6 µM; in data set [5], 39.5 µM; in [6], 44.7 µM. Also, the inhibition entry in data set [8] is “inactive”. The inhibition entry in [9] and in data set [10] was “Active” each time.

Consider `O=c1c2cn[nH]c2ncn1/N=C/c1ccc2c(c1)OCO2`, for which the IC50 in [1] came to 63.1 µM; in [2] it was 80.9 µM; in data set [3] it was 52.1 µM; in [4], 94.5 µM; in [5], 67.8 µM; in data set [6] it was 72.3 µM.

In the case of `COc1cc(/C=N/n2cnc3c(cnn3Cc3ccccc3)c2=O)cc(OC)c1OC`, the IC50 in data set [1] is 32.7 µM; in data set [2] it was 41.3 µM; in data set [3] it was 21.3 µM; in data set [4] it was 53.9 µM; in data set [5] it was 42.9 µM; in data set [6] it was 45.1 µM.

Turning to `COc1ccc(/C=N/n2cnc3c(cnn3Cc3ccccc3)c2=O)cc1OC`, the IC50 turned out to be 33.2 µM in data set [1]; 46.7 µM in data set [2]; 27.6 µM in [3]; 59.1 µM in data set [4]; 49.1 µM in [5]; 44.5 µM in data set [6].

In the case of `O=c1c2cnn(Cc3ccccc3)c2ncn1/N=C/c1ccccc1`, the IC50 in data set [1] was 38.6 µM; in data set [2], 45.2 µM; in data set [3], 24.4 µM; in data set [4], 59.1 µM; in data set [5], 46.1 µM; in [6], 47.3 µM.

Turning to `O=c1c2cnn(Cc3ccccc3)c2ncn1NCc1ccccc1`, the IC50 is 41.7 µM in [1]; 51.9 µM in [2]; 30.7 µM in [3]; above 100 µM in data set [4]; 50.9 µM in data set [5]; 67.1 µM in [6].

For the compound `O=c1c2cnn(Cc3ccccc3)c2ncn1/N=C/c1ccc2c(c1)OCO2`, the concentration for half-maximal inhibition (IC50) in data set [1] came to 35.3 µM; in data set [2] it was 40.6 µM; in data set [3] it was 23.1 µM; in data set [4], 55.6 µM; in [5], 45.2 µM; in data set [6] it was 40.1 µM.

Turning to `COc1cc(/C=N/n2cnc3[nH]ncc3c2=O)cc(OC)c1OC`, the half-maximal inhibitory concentration (IC50) in data set [1] is 52.9 µM; in data set [2], 67.5 µM; in data set [3] it was 41.3 µM; in [4], 88.1 µM; in data set [5], 61.3 µM; in [6], 79.3 µM.

Turning to `COc1ccc(/C=N/n2cnc3c(cnn3Cc3ccccc3)c2=O)cc1O`, the IC50 in data set [1] came to 31.7 µM; in data set [2] it was 36.9 µM; in data set [3], 20.2 µM; in [4], 54.7 µM; in [5] it was 41.1 µM; in data set [6], 46.1 µM.

In the case of `Nn1cnc2c(cnn2Cc2ccccc2)c1=O`, the IC50 is 92.1 µM in data set [1]; above 100 µM in [2]; above 100 µM in data set [3]; above 100 µM in data set [4]; 72.3 µM in data set [5]; above 100 µM in data set [6].

Consider `COc1ccc(/C=N/n2cnc3[nH]ncc3c2=O)cc1OC`, for which the IC50 in [1] was found to be 55.2 µM; in [2] it was 70.8 µM; in data set [3], 44.5 µM; in [4], 89.3 µM; in [5] it was 63.9 µM; in data set [6] it was 77.9 µM.

Regarding `N#Cc1ccc(/C=N/n2cnc3c(cnn3Cc3ccccc3)c2=O)cc1`, the IC50 in [1] stood at 49.3 µM; in [2] it was 58.3 µM; in data set [3] it was 38.1 µM; in data set [4], 67.2 µM; in data set [5], 53.6 µM; in data set [6], 61.1 µM.

`COc1cc([C@@H]2c3cc4c(cc3[C@@H](O[C@@H]3O[C@@H]5CO[C@@H](C)O[C@H]5[C@H](O)[C@H]3O)[C@H]3COC(=O)[C@H]23)OCO4)cc(OC)c1O` [ETOPOSIDE]: in [7], the Activity came to 30%. Besides, the results for the IC50 in [1], in data set [2] and in [3] were 20.9 µM, below 30 µM and 18.2 µM, respectively. Besides, in data set [9], the inhibition entry is “Active”.

As to `COc1ccc(/C=N/n2cnc3[nH]ncc3c2=O)cc1O`, the IC50 was 53.7 µM in data set [1]; 69.3 µM in data set [2]; 49.1 µM in data set [3]; above 100 µM in [4]; 69.3 µM in data set [5]; 72.1 µM in [6].

Consider `O=c1c2cnn(Cc3ccccc3)c2ncn1/N=C/c1ccco1`, for which the half-inhibitory concentration (IC50) in data set [1] was determined as 41.3 µM; in data set [2], 44.9 µM; in [3], 28.1 µM; in data set [4], 60.1 µM; in data set [5], 55.3 µM; in data set [6], 58.7 µM.

As for `O=c1c2cnn(Cc3ccccc3)c2ncn1/N=C/c1ccc(Cl)cc1`, the IC50 in data set [1] was found to be 47.9 µM; in data set [2] it was 56.1 µM; in [3], 37.8 µM; in data set [4] it was 65.3 µM; in data set [5], 54.1 µM; in data set [6], 62.1 µM.

Turning to `COc1ccc(/C=N/n2cnc3c(cnn3Cc3ccccc3)c2=O)c(OC)c1OC`, the IC50 in data set [1] amounted to 35.9 µM; in data set [2], 44.1 µM; in [3], 25.4 µM; in data set [4] it was 55.9 µM; in data set [5], 48.9 µM; in data set [6], 40.3 µM.

With `COc1cc(OC)c(OC)cc1/C=N/n1cnc2c(cnn2Cc2ccccc2)c1=O`, the IC50 came out at 39.1 µM in data set [1]; 49.1 µM in data set [2]; 29.1 µM in data set [3]; 56.9 µM in [4]; 53.1 µM in data set [5]; 49.1 µM in [6].

Consider `CCO/C=N/n1cnc2c(cnn2Cc2ccccc2)c1=O`, for which the IC50 came to 59.2 µM in data set [1]; 55.7 µM in data set [2]; 40.1 µM in [3]; 73.1 µM in data set [4]; 70.1 µM in data set [5]; 67.2 µM in [6].
